Measured values published in ChEMBL document CHEMBL1149885, “Active core structure of terfestatin A, a new specific inhibitor of auxin signaling” (Bioorg Med Chem, 2008).
Activity calls are given as the source filed them. No cut-off for these calls is given here.

Each compound was assayed on Arabidopsis (assay: Inhibition of indole-3-acetic acid-induced GUS reporter gene expression in Arabidopsis BA3 at 50 uM after 5 hrs).
Assay type: functional, organism-based
How it was run: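 Arabidopsis BA3::GUS seedlings (GUS under an auxin-responsive promoter) were grown vertically for 5 days under continuous light. They were moved into GM (0.5x MS salts, 1% sucrose, B5 vitamins, 0.2 g/L MES, pH 5.8) holding 50 µM derivative plus 1 µM IAA for 5 h. GUS was then stained histochemically with 1 mM X-Gluc at 37 °C for 3–4 h.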
With `OC[C@H]1O[C@@H](Oc2ccc(O)c(-c3ccccc3)c2O)[C@H](O)[C@@H](O)[C@@H]1O` the Activity was “inactive”.
`COc1c(O[C@@H]2O[C@H](CO)[C@@H](O)[C@H](O)[C@H]2O)c(-c2ccccc2)cc(O)c1-c1ccccc1` was tested, and the Activity was “inactive”.
With `CCCCOc1ccc(-c2c(O)cc(-c3ccccc3)c(O[C@@H]3O[C@H](CO)[C@@H](O)[C@H](O)[C@H]3O)c2O)cc1` the Activity was “inactive”.
With `CCCOc1c(-c2ccccc2)cc(O)c(-c2ccccc2)c1O` the Activity was “Active”.
In the case of `OC[C@H]1O[C@@H](Oc2cc(-c3ccccc3)c(O)cc2-c2ccccc2)[C@H](O)[C@@H](O)[C@@H]1O`, the Activity is reported as “Active”.
For `COCOc1c(-c2ccccc2)cc(O)c(-c2ccccc2)c1O`, the Activity was “Active”.
`CCCCCOc1c(-c2ccccc2)cc(O)c(-c2ccccc2)c1O` was tested, and the Activity was “Active”.
In the case of `CC(=O)OC[C@H]1O[C@@H](Oc2c(-c3ccccc3)cc(O)c(-c3ccccc3)c2O)[C@H](OC(C)=O)[C@@H](OC(C)=O)[C@@H]1OC(C)=O`, the Activity is reported as “inactive”.
For `CCOc1c(-c2ccccc2)cc(O)c(-c2ccccc2)c1O`, the Activity was “Active”.
`OC[C@H]1O[C@@H](Oc2c(-c3ccccc3)cc(O)c(-c3cccc4ccccc34)c2O)[C@H](O)[C@@H](O)[C@@H]1O` (single isomer, unassigned) was tested, and the Activity was “inactive”.
`Cc1ccc(-c2c(O)cc(-c3ccccc3)c(O[C@@H]3O[C@H](CO)[C@@H](O)[C@H](O)[C@H]3O)c2O)cc1` was tested, and the Activity was “inactive”.
In the case of `CC(C)COc1c(-c2ccccc2)cc(O)c(-c2ccccc2)c1O`, the Activity is reported as “inactive”.
In the case of `Oc1cc(-c2ccccc2)c(OCC2CC2)c(O)c1-c1ccccc1`, the Activity is reported as “inactive”.
With `Oc1cc(-c2ccccc2)c(OCC2CCCCC2)c(O)c1-c1ccccc1` the Activity was “inactive”.
For `CCCCOc1c(-c2ccccc2)cc(O)c(-c2ccccc2)c1O`, the Activity was “Active”.
With `CCCCCCOc1c(-c2ccccc2)cc(O)c(-c2ccccc2)c1O` the Activity was “inactive”.
`OC[C@H]1O[C@@H](Oc2c(O)cc(O)cc2-c2ccccc2)[C@H](O)[C@@H](O)[C@@H]1O` was tested, and the Activity was “inactive”.
`CCCCOc1ccc(-c2cc(O)c(-c3ccccc3)c(O)c2O[C@@H]2O[C@H](CO)[C@@H](O)[C@H](O)[C@H]2O)cc1` was tested, and the Activity was “inactive”.
`Oc1cc(-c2ccccc2)c(OCCCCCl)c(O)c1-c1ccccc1` was tested, and the Activity was “Active”.
`COC(=O)c1ccc(-c2cc(O)c(-c3ccccc3)c(O)c2O[C@@H]2O[C@H](CO)[C@@H](O)[C@H](O)[C@H]2O)cc1` was tested, and the Activity was “inactive”.
For `CCOC(=O)CCCCOc1ccc(-c2cc(O)c(-c3ccccc3)c(O)c2O[C@@H]2O[C@H](CO)[C@@H](O)[C@H](O)[C@H]2O)cc1`, the Activity was “inactive”.
`COc1cc(-c2ccccc2)c(O[C@H]2O[C@@H](CO)[C@H](O)[C@@H](O)[C@@H]2O)c(O)c1-c1ccccc1` was tested, and the Activity was “inactive”.
